Measurements published in ChEMBL document CHEMBL3804761, “Synthesis of a stable and orally bioavailable englerin analogue” (Bioorg Med Chem Lett, 2016).

Legend:
Assay type in all cases: functional
[1] = Growth inhibition of human SF268 cells assessed as cell growth at 10 uM incubated for 48 hrs by sulforhodamine B assay relative to control; conditions: SF-268, 48 h, read-out: Activity
Method in brief: (§1)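 Run in the standard NCI 60-cell-line screen. Cells were exposed to drug for two days, and the read-out was sulforhodamine B staining. Compound was tested at a single final concentration of 10 µM in every line, and results are reported as growth percent.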

[2] = Growth inhibition of human SF295 cells assessed as cell growth at 10 uM incubated for 48 hrs by sulforhodamine B assay relative to control; conditions: SF-295, 48 h, read-out: Activity; method in brief: as §1
[3] = Growth inhibition of human SF539 cells assessed as cell growth at 10 uM incubated for 48 hrs by sulforhodamine B assay relative to control; conditions: SF-539, 48 h, read-out: Activity
Method in brief: (§2)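 Single-dose screen in the NCI 60-cell-line panel at one final concentration of 10 µM. Two-day drug exposure with a sulforhodamine B endpoint. Values are growth percent for each cell line.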

[4] = Growth inhibition of human SNB75 cells assessed as cell growth at 10 uM incubated for 48 hrs by sulforhodamine B assay relative to control; conditions: SNB-75, 48 h, read-out: Activity; method in brief: as §1
[5] = Growth inhibition of human OVCAR3 cells assessed as cell growth at 10 uM incubated for 48 hrs by sulforhodamine B assay relative to control; conditions: OVCAR-3, 48 h, read-out: Activity; method in brief: as §1
A498 = assay: Growth inhibition of human A498 cells assessed as cell growth at 10 uM incubated for 48 hrs by sulforhodamine B assay relative to control; conditions: A498, 48 h, read-out: Activity
ACHN = assay: Growth inhibition of human ACHN cells assessed as cell growth at 10 uM incubated for 48 hrs by sulforhodamine B assay relative to control; conditions: read-out: Activity; method in brief: as §1
[6] = Growth inhibition of human PC3 cells assessed as cell growth at 10 uM incubated for 48 hrs by sulforhodamine B assay relative to control; conditions: PC-3, 48 h, read-out: Activity; method in brief: as §1
[7] = Growth inhibition of human BT549 cells assessed as cell growth at 10 uM incubated for 48 hrs by sulforhodamine B assay relative to control; conditions: BT-549, 48 h, read-out: Activity; method in brief: as §1
CCRF-CEM [8] = assay: Growth inhibition of human CCRF-CEM cells assessed as cell growth at 10 uM incubated for 48 hrs by sulforhodamine B assay relative to control; conditions: read-out: Activity; method in brief: as §2
CCRF-CEM [9] = assay: Growth inhibition of human CCRF-CEM cells incubated for 48 hrs by sulforhodamine B assay
Method in brief: (§3)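 NCI 60-cell-line panel, standard protocol. Cells exposed to compound for two days, growth read by sulforhodamine B staining. Tested at five 10-fold dilutions, top concentration 100 µM, to give dose-response curves.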

[10] = Growth inhibition of human RPMI8226 cells incubated for 48 hrs by sulforhodamine B assay; conditions: RPMI-8226, 48 h; method in brief: as §3
NCI-H322M = assay: Growth inhibition of human NCI-H322M cells incubated for 48 hrs by sulforhodamine B assay; method in brief: as §3
[11] = Growth inhibition of human HCT116 cells incubated for 48 hrs by sulforhodamine B assay; conditions: HCT-116, 48 h; method in brief: as §3
HT-29 = assay: Growth inhibition of human HT-29 cells incubated for 48 hrs by sulforhodamine B assay; conditions: HT-29, 48 h; method in brief: as §3
[12] = Growth inhibition of human SF295 cells incubated for 48 hrs by sulforhodamine B assay; conditions: SF-295, 48 h; method in brief: as §3
[13] = Growth inhibition of human SNB19 cells incubated for 48 hrs by sulforhodamine B assay; conditions: SNB-19, 48 h
Method in brief: (§4)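 Tested in the standard NCI 60-cell-line protocol with two-day drug exposure and a sulforhodamine B endpoint. Compounds were first screened at a single final concentration of 10 µM, reported as growth percent. They were then run as five 10-fold dilutions starting from a high concentration of 100 µM to give dose-response curves.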

[14] = Growth inhibition of human SNB75 cells incubated for 48 hrs by sulforhodamine B assay; conditions: SNB-75, 48 h; method in brief: as §4
MDA-MB-435 = assay: Growth inhibition of human MDA-MB-435 cells incubated for 48 hrs by sulforhodamine B assay; conditions: MDA-MB-435, 48 h; method in brief: as §3
SK-MEL-28 = assay: Growth inhibition of human SK-MEL-28 cells incubated for 48 hrs by sulforhodamine B assay; conditions: SK-MEL-28, 48 h; method in brief: as §3
[15] = Growth inhibition of human IGROV1 cells incubated for 48 hrs by sulforhodamine B assay; conditions: IGROV-1, 48 h; method in brief: as §3
[16] = Growth inhibition of human DU145 cells incubated for 48 hrs by sulforhodamine B assay; conditions: DU-145, 48 h; method in brief: as §3
T47D = assay: Growth inhibition of human T47D cells incubated for 48 hrs by sulforhodamine B assay; method in brief: as §4
[17] = Growth inhibition of human HL-60(TB) cells assessed as cell growth at 10 uM incubated for 48 hrs by sulforhodamine B assay relative to control; conditions: HL-60, 48 h, read-out: Activity; method in brief: as §2
[18] = Growth inhibition of human RPMI8226 cells assessed as cell growth at 10 uM incubated for 48 hrs by sulforhodamine B assay relative to control; conditions: RPMI-8226, 48 h, read-out: Activity; method in brief: as §1
[19] = Growth inhibition of human HOP62 cells assessed as cell growth at 10 uM incubated for 48 hrs by sulforhodamine B assay relative to control; conditions: HOP-62, 48 h, read-out: Activity; method in brief: as §1
[20] = Growth inhibition of human HOP92 cells assessed as cell growth at 10 uM incubated for 48 hrs by sulforhodamine B assay relative to control; conditions: HOP-92, 48 h, read-out: Activity; method in brief: as §2
NCI-H460 = assay: Growth inhibition of human NCI-H460 cells assessed as cell growth at 10 uM incubated for 48 hrs by sulforhodamine B assay relative to control; conditions: NCI-H460, 48 h, read-out: Activity; method in brief: as §1
[21] = Growth inhibition of human HCT15 cells assessed as cell growth at 10 uM incubated for 48 hrs by sulforhodamine B assay relative to control; conditions: HCT-15, 48 h, read-out: Activity; method in brief: as §1
[22] = read-out: pLC50 (the source's name) (converted)

**Q.** For `CC(C)[C@@]12C[C@@H](NC(=O)CO)[C@@](C)(O1)[C@@H]1CC[C@@H](C)[C@H]1[C@@H]2OC(=O)/C=C/c1ccccc1`, which growth at 10 µM [1] is on record?
**A.** 84.4%

**Q.** What about the growth at 10 µM [2] of the same molecule?
**A.** 90.6%

**Q.** And the growth at 10 µM [3]?
**A.** 97.2%

**Q.** What about the growth at 10 µM [4] of the same molecule?
**A.** 59.6%

**Q.** And the growth at 10 µM [5]?
**A.** 106%

**Q.** What about the growth at 10 µM (A498) of the same molecule?
**A.** -15.2%

**Q.** And the growth at 10 µM (ACHN)?
**A.** 8.01%

**Q.** What about the growth at 10 µM [6] of the same molecule?
**A.** 77.5%

**Q.** What about the growth at 10 µM [7] of the same molecule?
**A.** 84.9%

**Q.** And the growth at 10 µM (CCRF-CEM [8])?
**A.** 99.8%

**Q.** What about the GI50 (CCRF-CEM [9]) of the same molecule?
**A.** 14.1 µM

**Q.** What about the CC50 (CCRF-CEM [9]; [22]) of the same molecule?
**A.** > 50.1 µM

**Q.** What about the TGI (CCRF-CEM [9]; read-out: pTGI (converted)) of the same molecule?
**A.** > 50.1 µM

**Q.** And the GI50 [10]?
**A.** 11.5 µM

**Q.** And the CC50 [10, 22]?
**A.** > 50.1 µM

**Q.** What about the TGI ([10]; read-out: pTGI (converted)) of the same molecule?
**A.** 42.7 µM

**Q.** What about the GI50 (NCI-H322M) of the same molecule?
**A.** > 50.1 µM

**Q.** And the LC50 (NCI-H322M)?
**A.** > 50.1 µM

**Q.** What about the TGI (NCI-H322M; read-out: pTGI (converted)) of the same molecule?
**A.** > 50.1 µM

**Q.** What about the GI50 [11] of the same molecule?
**A.** 10.7 µM

**Q.** What about the LC50 [11] of the same molecule?
**A.** > 50.1 µM

**Q.** And the TGI ([11]; read-out: pTGI (converted))?
**A.** 38 µM

**Q.** What about the GI50 (HT-29) of the same molecule?
**A.** 16.6 µM

**Q.** And the LC50 (HT-29)?
**A.** > 50.1 µM

**Q.** What about the TGI (HT-29; read-out: pTGI (converted)) of the same molecule?
**A.** > 50.1 µM

**Q.** And the GI50 [12]?
**A.** 18.6 µM

**Q.** What about the LC50 (concentration causing 50% net cell kill) [12] of the same molecule?
**A.** > 50.1 µM

**Q.** What about the TGI ([12]; read-out: pTGI (converted)) of the same molecule?
**A.** > 50.1 µM

**Q.** What about the GI50 [13] of the same molecule?
**A.** 24.5 µM

**Q.** And the CC50 [13, 22]?
**A.** > 50.1 µM

**Q.** What about the TGI ([13]; read-out: pTGI (converted)) of the same molecule?
**A.** > 50.1 µM

**Q.** And the GI50 [14]?
**A.** 9.77 µM

**Q.** What about the LC50 [14] of the same molecule?
**A.** > 50.1 µM

**Q.** And the TGI ([14]; read-out: pTGI (converted))?
**A.** 43.7 µM

**Q.** And the GI50 (MDA-MB-435)?
**A.** 18.2 µM

**Q.** What about the LC50 (MDA-MB-435) of the same molecule?
**A.** > 50.1 µM

**Q.** And the TGI (MDA-MB-435; read-out: pTGI (converted))?
**A.** > 50.1 µM

**Q.** And the GI50 (SK-MEL-28)?
**A.** 20.9 µM

**Q.** What about the LC50 (SK-MEL-28) of the same molecule?
**A.** > 50.1 µM

**Q.** What about the TGI (SK-MEL-28; read-out: pTGI (converted)) of the same molecule?
**A.** > 50.1 µM

**Q.** What about the GI50 [15] of the same molecule?
**A.** > 50.1 µM

**Q.** What about the CC50 [15, 22] of the same molecule?
**A.** > 50.1 µM

**Q.** And the TGI ([15]; read-out: pTGI (converted))?
**A.** > 50.1 µM

**Q.** What about the GI50 [16] of the same molecule?
**A.** 25.1 µM

**Q.** And the CC50 [16, 22]?
**A.** > 50.1 µM

**Q.** What about the TGI ([16]; read-out: pTGI (converted)) of the same molecule?
**A.** > 50.1 µM

**Q.** What about the GI50 (T47D) of the same molecule?
**A.** 19.1 µM

**Q.** And the CC50 (T47D; [22])?
**A.** > 50.1 µM

**Q.** What about the TGI (T47D; read-out: pTGI (converted)) of the same molecule?
**A.** > 50.1 µM

**Q.** What about the growth at 10 µM [17] of the same molecule?
**A.** 91.7%

**Q.** And the growth at 10 µM [18]?
**A.** 90.6%

**Q.** What about the growth at 10 µM [19] of the same molecule?
**A.** 86.8%

**Q.** And the growth at 10 µM [20]?
**A.** 88.6%

**Q.** And the growth at 10 µM (NCI-H460)?
**A.** 108%

**Q.** What about the growth at 10 µM [21] of the same molecule?
**A.** 108%
